Measurements published in paper PMC5644278 (Alzheimer's & Dementia : Translational Research & Clinical …, 2016).

Experiments:
Format in all cases: in vivo, human
healthy male subjects [1] = assay: NeuroCart test battery, overall pharmacodynamic effects; details: galantamine 16 mg oral; healthy elderly males
Procedure, shortened: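 Double-blind study in healthy nonsmoking elderly men (cohorts 3–4, 12 on active drug). A single oral 16 mg dose was given at the same time as the other cohort treatments, with elderly double-placebo controls. Battery: N-back, Stroop, adaptive tracking, Bond–Lader VAS, pharmaco-EEG, eye movements, pupil size, body sway, face encoding/recognition and VVLT. Two baseline runs, then 1–6, 8 and 10 h post-dose. VVLT ran at 1 h 30 min only; face recognition predose and at 1 h 45 min. Analysis by mixed-model ANOVA with fixed factor treatment.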

[2] = Plasma pharmacokinetics after single intranasal dose of Gln-1062; details: for half-life / AUC(0-inf) / Cmax: male, human, inhaled or intranasal
healthy male subjects [3] = assay: VAS nausea, single dose; details: healthy elderly males
healthy male subjects [4] = assay: Treatment emergent adverse events, single dose study; details: galantamine 16 mg oral

## COc1ccc2c3c1O[C@H]1C[C@@H](O)C=C[C@@]31CCN(C)C2 [galantamine]
Healthy male subjects [1]
  pharmacodynamic effects compared with placebo: did not induce any measurable pharmacodynamic effects
[2]
  half-life: ~10 h
[2]; 5.5 mg
  AUC(0-inf): 268 ng·h/mL
  Cmax: 17.6 ng/mL
  half-life: 9.85 h
[2]; 11 mg
  AUC(0-inf): 367 ng·h/mL
  Cmax: 27.7 ng/mL
  half-life: 7.94 h
[2]; 22 mg
  AUC(0-inf): 799 ng·h/mL
  Cmax: 46.5 ng/mL
  half-life: 8.71 h
[2]; 33 mg
  AUC(0-inf): 1190 ng·h/mL
  Cmax: 76.1 ng/mL
  half-life: 9.24 h
[2]; 44 mg
  AUC(0-inf): 1530 ng·h/mL
  Cmax: 74.7 ng/mL
  half-life: 11.1 h
[2]; over the Gln-1062 intranasal dose levels
  Tmax for galantamine after administration of Gln-1062: 2.3 to 4.7 h
Healthy male subjects [3]
  peak of nausea (VAS nausea), time after administration: 2 h
Healthy male subjects [4]
  Cold sweat or hyperhidrosis, incidence: 33.3%
Healthy male subjects [4]; healthy elderly males
  Nausea, incidence: 33.3%
Healthy male subjects [4]; healthy elderly subjects
  Diarrhea, incidence: 8.3%
  Vomiting, incidence: 41.7%
